Here are results for 28 molecules from ChEMBL document CHEMBL3421585, “Structure-Based Design of Potent and Selective Inhibitors of the Metabolic Kinase PFKFB3” (J Med Chem, 2015).

In data set [1] the target is T1, 6-phosphofructo-2-kinase/fructose-2,6-bisphosphatase 3 (Homo sapiens, UniProt Q16875). The data set is described as follows: Inhibition of recombinant human PFKFB3 using fructose 6 phosphate as substrate assessed as ADP generation after 1 hr by ADP Glo assay.
Data set [2] concerns the target T1, 6-phosphofructo-2-kinase/fructose-2,6-bisphosphatase 3. Nature of the data set: Inhibition of PFKFB3 in human A549 cells assessed as decrease in lactate secretion after 4 hrs. The data set is classed as cell-based. In short, it runs like this:
(§1)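 A549 cells; fructose-1,6-bisphosphate or lactate production measured.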

Data set [3] shares this target. The data set is described as follows: Inhibition of PFKFB3 in human A549 cells assessed as reduction of fructose-1,6-bisphosphate formation after 4 hrs by MS/MS analysis. It counts as cell-based. In outline: as §1
Data set [4] addresses 6-phosphofructo-2-kinase/fructose-2,6-bisphosphatase 2 (Homo sapiens, UniProt O60825). Nature of the data set: Inhibition of recombinant human PFKFB2 using fructose 6 phosphate as substrate assessed as ADP generation after 1 hr by ADP Glo assay.
Data set [5] can be described thus: Lipophilicity, log D of the compound at pH 7.4. The following applies: buffer.
Data set [6] concerns the target 6-phosphofructo-2-kinase/fructose-2,6-bisphosphatase 1 (Homo sapiens, UniProt P16118). The data set is described as follows: Inhibition of recombinant human PFKFB1 using fructose 6 phosphate as substrate assessed as ADP generation after 1 hr by ADP Glo assay. A general note: ADP-Glo first removes unused ATP, then detects ADP through luciferase.
The next data set has as its system A549. Nature of the data set: Cytotoxicity against human A549 cells assessed as cell viability after 4 hrs. The following applies: a549, 4 h. The data set is classed as cell-based.

6-phosphofructo-2-kinase/fructose-2,6-bisphosphatase 1, sequence (P16118 whole entry): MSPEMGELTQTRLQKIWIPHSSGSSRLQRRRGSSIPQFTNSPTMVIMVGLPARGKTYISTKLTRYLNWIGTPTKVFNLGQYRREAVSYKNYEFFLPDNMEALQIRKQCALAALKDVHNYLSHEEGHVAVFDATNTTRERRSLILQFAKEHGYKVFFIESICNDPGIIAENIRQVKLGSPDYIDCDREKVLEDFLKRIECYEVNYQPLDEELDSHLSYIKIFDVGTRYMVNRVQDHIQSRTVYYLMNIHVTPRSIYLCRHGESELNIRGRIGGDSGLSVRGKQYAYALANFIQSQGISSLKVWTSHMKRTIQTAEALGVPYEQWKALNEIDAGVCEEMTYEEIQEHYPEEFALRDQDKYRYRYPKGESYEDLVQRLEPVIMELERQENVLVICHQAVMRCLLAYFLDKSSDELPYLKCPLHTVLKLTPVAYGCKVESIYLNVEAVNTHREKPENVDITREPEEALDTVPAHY
T1 sequence (Q16875 whole entry): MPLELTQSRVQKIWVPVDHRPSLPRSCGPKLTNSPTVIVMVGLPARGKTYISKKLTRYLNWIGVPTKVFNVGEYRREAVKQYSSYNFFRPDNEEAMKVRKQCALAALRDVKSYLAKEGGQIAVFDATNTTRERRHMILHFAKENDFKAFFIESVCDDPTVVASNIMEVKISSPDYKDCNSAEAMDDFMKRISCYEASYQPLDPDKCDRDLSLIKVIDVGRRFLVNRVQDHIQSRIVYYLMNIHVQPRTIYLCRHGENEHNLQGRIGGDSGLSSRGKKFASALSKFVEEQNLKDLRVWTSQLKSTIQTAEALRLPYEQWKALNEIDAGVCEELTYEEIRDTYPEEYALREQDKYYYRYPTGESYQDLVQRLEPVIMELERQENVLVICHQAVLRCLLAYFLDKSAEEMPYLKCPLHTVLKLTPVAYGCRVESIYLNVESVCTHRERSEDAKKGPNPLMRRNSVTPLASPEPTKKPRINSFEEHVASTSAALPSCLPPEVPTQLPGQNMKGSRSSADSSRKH
6-phosphofructo-2-kinase/fructose-2,6-bisphosphatase 2, sequence (O60825 whole entry): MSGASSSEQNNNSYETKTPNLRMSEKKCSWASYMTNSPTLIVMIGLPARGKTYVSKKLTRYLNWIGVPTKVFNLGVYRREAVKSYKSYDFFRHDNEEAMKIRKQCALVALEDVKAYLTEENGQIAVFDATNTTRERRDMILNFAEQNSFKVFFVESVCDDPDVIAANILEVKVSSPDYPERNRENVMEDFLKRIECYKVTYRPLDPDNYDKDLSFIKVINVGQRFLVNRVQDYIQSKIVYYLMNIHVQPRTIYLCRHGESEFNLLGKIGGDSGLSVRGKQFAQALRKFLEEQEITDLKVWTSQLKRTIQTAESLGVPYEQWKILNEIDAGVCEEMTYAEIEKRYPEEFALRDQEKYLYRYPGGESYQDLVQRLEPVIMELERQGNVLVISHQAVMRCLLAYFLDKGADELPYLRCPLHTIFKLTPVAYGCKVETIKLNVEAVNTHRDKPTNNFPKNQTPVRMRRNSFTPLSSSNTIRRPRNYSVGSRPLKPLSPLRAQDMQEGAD

A word on the IC50: it is the concentration at which inhibition is half-maximal. As usually defined, the logD is the decadic logarithm of the distribution of all forms, ionised or not, between an organic phase and buffer at a given pH. Read a high logD as higher lipophilicity. Regarding `CCn1c(N)c(C#N)c2cc(Oc3ccc(NC(=O)CN)cc3)ccc21`, the IC50 in data set [1] is 0.514 µM; in data set [2] it was over 30 µM; in data set [3], over 30 µM; in data set [4] it was 9.18 µM; in data set [6], 25 µM. Moreover, in data set [5], the logD turned out to be 2.
As to `CCn1cc(C#N)c2cc(Oc3ccc(NC(=O)[C@@H]4CCN4)cc3)ccc21`, the IC50 came to 0.086 µM in data set [1], 19.6 µM in data set [2] and 3.74 µM in data set [6].
`N#Cc1cn(Cc2ccccc2)c2ccc(Oc3ccc(NC(=O)[C@@H]4CCCN4)cc3)cc12`: the IC50 is 0.02 µM in data set [1], 6.95 µM in data set [2], 0.188 µM in data set [4] and 1.83 µM in data set [6]. In addition, in data set [5], the logD worked out at 3.9. Further, in the data set on A549, the Activity result was “Toxic”.
Consider `CCn1cc(C#N)c2cc(Oc3ccc(NC(=O)CNC)cc3)ccc21`, for which the IC50 was 0.83 µM in data set [1], over 30 µM in data set [2], 24.9 µM in data set [4] and 20.4 µM in data set [6]. The logD in data set [5] stood at 2.7.
On the same counts, the results for `CCn1cc(C#N)c2cc(Oc3ccc(NC(=O)CN)cc3)ccc21` are 0.562 µM, over 30 µM, 22.8 µM, 18.4 µM and 2.5.
Consider `CCn1cc(C#N)c2cc(Oc3ccc(NC(=O)[C@H]4CCCN4)cc3)ccc21`, for which the IC50 was 70.9 µM in data set [1], over 30 µM in data set [2], over 100 µM in data set [4] and over 100 µM in data set [6]. This molecule gave a logD in data set [5] of 2.8.
As for `CC(C)Cn1cc(C#N)c2cc(Nc3ccc(NC(=O)[C@@H]4CCCN4)cc3)ccc21`, the IC50 is 1.57 µM in data set [1], over 30 µM in data set [2], 6.15 µM in data set [4] and 36.6 µM in data set [6]. In addition, the logD in data set [5] came out at 2.7.
On the same counts, the results for `CCn1cc(C#N)c2cc(Oc3ccc(N(C)C(=O)[C@@H]4CCCN4)cc3)ccc21` are 23.1 µM, over 30 µM, 76.5 µM, 72.3 µM and 1.9.
In the case of `CC(C)Cn1cc(C#N)c2cc(Sc3ccc(NC(=O)[C@@H]4CCCN4)cc3)ccc21`, the IC50 in data set [1] stood at 0.111 µM; in data set [2], 14 µM; in data set [4] it was 0.19 µM; in data set [6], 1.66 µM. Further, the logD in data set [5] was over 4.3. The Activity result in the data set with A549 was “Toxic”.
In the case of `CCn1cc(C#N)c2cc(Oc3ccc(NC(=O)CN(C)C)cc3)ccc21`, the IC50 in data set [1] is 9.83 µM; in data set [2], over 30 µM; in data set [4] it was 76.1 µM; in data set [6] it was 62.9 µM.
As to `Cc1noc(C)c1Cn1cc(C#N)c2cc(Oc3ccc(NC(=O)[C@@H]4CCCN4)cc3)ccc21`, the IC50 in data set [1] is 0.011 µM; in data set [2], over 30 µM; in data set [3], 0.281 µM; in data set [4], 0.159 µM; in data set [6], 1.13 µM. Moreover, in data set [5], the logD was found to be 2.8.
For `CNC(=O)Cn1cc(C#N)c2cc(Oc3ccc(NC(=O)[C@@H]4CCCN4)cc3)ccc21`, the IC50 in data set [1] is 0.111 µM; in data set [2], over 30 µM; in data set [3], 14 µM; in data set [4] it was 2.35 µM; in data set [6], 16.9 µM. Besides, in data set [5], the logD was found to be 1.4.
For `CC(C)Cn1cc(C#N)c2cc(S(=O)(=O)c3ccc(NC(=O)[C@@H]4CCCN4)cc3)ccc21`, the IC50 in data set [1] was 37.7 µM; in data set [2], 24.7 µM; in data set [3] it was over 30 µM; in data set [4], over 100 µM; in data set [6], 0.321 µM. In data set [5], this molecule gave a logD of 2.9.
For `N#Cc1c[nH]c2ccc(Oc3ccc(NC(=O)CN)cc3)cc12`, the results for the IC50 in data set [1], in data set [4] and in data set [6] were 2.01 µM, 63.2 µM and 37.6 µM, respectively. The same molecule gave a logD in data set [5] of 2.1.
For `CN(C)CCn1cc(C#N)c2cc(Oc3ccc(NC(=O)[C@@H]4CCCN4)cc3)ccc21`, the IC50 in data set [1] is 0.256 µM; in data set [2] it was over 30 µM; in data set [3], 7.48 µM; in data set [4], over 100 µM; in data set [6] it was 53.8 µM. This molecule displayed a logD in data set [5] of 2.1.
For the molecule `CC(C)Cn1cc(C#N)c2cc(Cc3ccc(NC(=O)[C@@H]4CCCN4)cc3)ccc21`, the IC50 in data set [1] is 0.199 µM; in data set [2] it was over 30 µM; in data set [3] it was over 30 µM; in data set [4], 1.45 µM; in data set [6], 5.92 µM. Besides, in data set [5], the logD amounted to 3.9.
On to `CC(=O)Nc1ccc(Oc2ccc3[nH]c(N)c(C#N)c3c2)cc1`, for which the IC50 in data set [1] is over 100 µM; in data set [4], over 100 µM; in data set [6], 24 µM. Further, the logD in data set [5] is 2.8.
Take `N#Cc1c(N)[nH]c2ccc(Oc3ccc(NC(=O)CN)cc3)cc12`: the IC50 in data set [1] is 2.32 µM; in data set [4], 53.8 µM; in data set [6] it was over 100 µM. The molecule also showed a logD in data set [5] of 1.6.
Take `CCn1cc(C#N)c2cc(Oc3ccc(NC(=O)[C@@H]4CCCCN4)cc3)ccc21`: the IC50 in data set [1] is 2.2 µM; in data set [2] it was over 30 µM; in data set [4], 22 µM; in data set [6] it was 86.3 µM. Besides, the logD in data set [5] stood at 2.7.
Consider `N#Cc1c(N)[nH]c2ccc(Oc3ccc(NC(=O)[C@H](N)CO)cc3)cc12`, for which the figures for the IC50 in data set [1], in data set [4] and in data set [6] were over 100 µM, over 100 µM and 61.5 µM, respectively. The logD in data set [5] amounted to 1.6.
Regarding `CN(C)C(=O)Cn1c(N)c(C#N)c2cc(Oc3ccc(NC(=O)CN)cc3)ccc21`, the IC50 in data set [1] was 0.343 µM; in data set [2], over 30 µM; in data set [3], over 30 µM; in data set [4], 6.84 µM; in data set [6], 2.53 µM. In data set [5], this molecule returned a logD of 0.5.
Turning to `N#Cc1c(N)[nH]c2ccc(Oc3ccc(NC(=O)[C@@H](N)CO)cc3)cc12`, the IC50 in data set [1] is 0.575 µM; in data set [2], over 30 µM; in data set [3], over 30 µM; in data set [4] it was 26.9 µM; in data set [6] it was 51.1 µM. Moreover, in data set [5], the logD is 1.9.
In the case of `Cc1noc(C)c1Cn1nc(C#N)c2cc(Oc3ccc(NC(=O)[C@@H]4CCCN4)cc3)ccc21`, the IC50 in data set [1] was found to be 0.003 µM; in data set [3], 0.067 µM; in data set [4], 0.025 µM; in data set [6], 0.191 µM.
As for `N#Cc1cn(CC2CCOCC2)c2ccc(Oc3ccc(NC(=O)[C@@H]4CCCN4)cc3)cc12`, the IC50 is 0.048 µM in data set [1]; over 30 µM in data set [2]; 0.633 µM in data set [3]; 0.429 µM in data set [4]; 3.47 µM in data set [6]. Also, the logD in data set [5] was determined as 2.8.
Consider `CCn1cc(C#N)c2cc(Oc3ccc(NC(=O)[C@@H]4CCC(=O)N4)cc3)ccc21`, for which the IC50 is 0.531 µM in data set [1], over 30 µM in data set [2], 23.7 µM in data set [4] and over 100 µM in data set [6].
In the case of `O=C(/C=C/c1cccnc1)c1ccncc1`, the IC50 in data set [1] is over 100 µM.
For the molecule `Cn1c(N)c(C#N)c2cc(Oc3ccc(NC(=O)CN)cc3)ccc21`, the IC50 in data set [1] was 0.815 µM; in data set [2] it was over 30 µM; in data set [4] it was 21.1 µM; in data set [6], 38.2 µM. For the same molecule, the log distribution coefficient (logD) in data set [5] came out at 1.9.
For `Cn1cc(-c2c[nH]c3ccc(Oc4ccc(NC(=O)[C@@H]5CCCN5)cc4)cc23)cn1`, the IC50 in data set [1] was 0.114 µM; in data set [2] it was over 30 µM; in data set [3] it was over 30 µM; in data set [4], 3.57 µM; in data set [6], 27.4 µM. This molecule registered a logD in data set [5] of 2.3.
